Bioassay records from PubChem.
Sampled rows, rich in hits. Any-hit rate of the full collection: about 2.9%.
PolyA inhibitor – polyadenylation inhibitors in yeast reporter cells, primary screen, luminescence, S. cerevisiae; activity score, % at 12 µM; S. cerevisiae SKY197-pL101 polyadenylation reporter, beta-gal luminescence; efflux-impaired pdr1/pdr3 knockout yeast; score 100 = 6 SD above DMSO; actives 0.02% (n = 300,000);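 active = lowest replicate activity score at least 50, where 100 means six control SD above control mean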;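 also: yeast exposed to compound for 9 h at 30 °C; higher score means more reporter readthrough which indicates perturbed polyadenylation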
NALP3 yeast inh – NALP3 inflammasome inhibitors in reconstituted yeast, primary screen, luminescence, uHTS; actives 0.39% (n = 330,000); inhibition, % at 10 µM; Yeast reconstituted NLRP3/ASC/caspase-1, beta-gal luminescence, 24 h;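 active = inhibition of 50% or more; inactive = inhibition below 50%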;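 also: plate controls were induced DMSO wells for no effect and uninduced yeast grown without galactose for full effect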
NALP1 yeast inh – NALP1 inflammasome inhibitors in reconstituted yeast, colorimetric, S. cerevisiae, triplicate retest. S. cerevisiae NALP1/ASC/caspase-1 growth, X-gal OD620, 72 h. inhibition, % at 10 µM. actives 0.61% (n = 280,000). AID 2071, 2009; in the data active = inhibition mostly above about 24%, no sharp cut-off; inactive = mostly below about 32%
VIM-2 inh – VIM-2 metallo-beta-lactamase inhibitors, primary screen, biochemical, epi-absorbance readout, Pseudomonas aeruginosa enzyme; purified VIM-2, nitrocefin hydrolysis, epi-absorbance fluorescence; inhibition, % at 5.6 µM; actives 0.89% (n = 290,000);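 active = inhibition above the mean of all tested compounds plus 3 SD, cutoff set per screening run, cut at about 7.5% in these data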;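 also: red hydrolysis product quenches plate fluorescence so inhibitors raise well fluorescence; 0% = enzyme with DMSO and 100% = DMSO without enzyme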
Mot1-301 SUMO – yeast Mot1-301 growth rescue at high temperature, primary screen, SUMOylation pathway inhibitor project, S. cerevisiae, ATP luminescence, 38.5C; S. cerevisiae Mot1-301 growth rescue; percent above DMSO median, 100 means doubled; actives 1% (n = 320,000); growth rescue, % at 18.8 µM;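 active = every valid replicate shows activation above 250% relative to neutral control wells; inactive = the rest, any valid replicate at or below 250%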;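 also: OY570 slx delta 5 strain wells were the positive control but not used for scaling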
IMP-1 inh-1 – IMP-1 metallo-beta-lactamase inhibitors, primary screen, biochemical, epi-absorbance readout, Pseudomonas aeruginosa enzyme; actives 0.45% (n = 290,000); metallo-beta-lactamase IMP-1 (Pseudomonas aeruginosa); AID 1556, 2009; inhibition, % at 5.6 µM; purified IMP-1, nitrocefin hydrolysis, epi-absorbance fluorescence;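 active = inhibition above the mean plus 3 SD of all compounds in the same screening run, cut at about 4.5% in these data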;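 also: 0% = IMP-1 with DMSO and 100% = DMSO wells lacking enzyme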
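Assay system: purified recombinant IMP-1 beta-lactamase. Input: IMP-1 0.2 nM before substrate addition. Buffer or medium: Zinc- and detergent-supplemented HEPES buffer, pH 7.1. Schedule: 25 °C, 15 min preincubation, 25 min reaction. Signal: Epi-absorbance fluorescence, 480 nm excitation, 530 nm emission. Evaluation: percent inhibition from optical density relative to buffer-blank wells.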
IMP-1 inh-2 – IMP-1 metallo-beta-lactamase inhibitors, confirmation, selectivity assay for selective VIM-2 inhibitor project, biochemical, epi-absorbance readout, triplicate; AID 1856, 2009; purified IMP-1, nitrocefin hydrolysis, epi-absorbance fluorescence; 1,300 tested, under 10 active; shares compounds with VIM-2 inh; inhibition, % at 5.6 µM; call rule not given here;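 also: 0% = enzyme with vehicle and 100% = vehicle without enzyme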
VIM-2 FRET inh – VIM-2 inhibitors in FRET format, confirmation, artefact control for selective VIM-2 inhibitor project, biochemical, epi-absorbance artifact exclusion | shares compounds with VIM-2 inh | purified VIM-2, CCF2 FRET substrate hydrolysis | inhibition, % at 5.6 µM | actives 23% (n = 1,300);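 active = inhibition above the mean of all tested compounds plus 3 SD, cut at about 19% in these data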;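 also: 0% = VIM-2 plus DMSO and 100% = no enzyme wells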
TEM-1 counter – TEM-1 serine beta-lactamase inhibitors, counter-screen for VIM-2 inhibitor project, biochemical, epi-absorbance, HTS; Purified TEM-1, nitrocefin hydrolysis, epi-absorbance fluorescence; actives 3% (n = 1,300); inhibition, % at 5.6 µM; AID 1866, 2009; shares compounds with VIM-2 inh;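 active = inhibition above that campaign's mean inhibition plus 3 SD, cut at about 0.46% in these data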;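 also: 0% = TEM-1 with DMSO and 100% = TEM-1 with 100 µM potassium clavulanate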
Target sequence (P62593 whole entry, looked up): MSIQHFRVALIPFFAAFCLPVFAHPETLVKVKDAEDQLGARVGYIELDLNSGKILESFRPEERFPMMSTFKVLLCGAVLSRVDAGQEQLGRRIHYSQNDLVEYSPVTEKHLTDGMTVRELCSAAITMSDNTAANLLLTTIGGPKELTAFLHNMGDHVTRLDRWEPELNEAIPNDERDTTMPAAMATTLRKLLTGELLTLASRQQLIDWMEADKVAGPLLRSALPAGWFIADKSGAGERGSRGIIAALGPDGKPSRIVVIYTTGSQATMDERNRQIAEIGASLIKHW
VIM-2 inh conf – VIM-2 metallo-beta-lactamase inhibitors, confirmation, biochemical, epi-absorbance, hits shared with IMP-1 screen; shares compounds with VIM-2 inh; purified VIM-2, nitrocefin hydrolysis; inhibition, % at 5.6 µM; actives 96% (n = 1,300);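 active = inhibition of the VIM-2 beta-lactamase enzyme above about 11% from the earlier first-round screen, limit read from the data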;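 also: 0% = VIM-2 with DMSO and 100% = buffer wells without enzyme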
An asterisk follows results filed as active; / = no result given; ! = repeats disagree.

SMILES	PolyA inhibitor	NALP3 yeast inh	NALP1 yeast inh	VIM-2 inh	Mot1-301 SUMO	IMP-1 inh-1	others
O=[N+]([O-])c1ccc(NCc2ccccc2)c2nonc12	-21.3	4.6	-13.3	22.9*	37.2	30.5*
Cc1cc(C=C2C(=O)N(C)C(=S)N(C)C2=O)c(C)n1C1CCCC1	6.6	22.2	5.5	-2.8	-15.0	1.6
Cc1cc(OCC(=O)NC(Cc2ccc(Cl)cc2)C(=O)O)c2c3c(c(=O)oc2c1)CCCC3 (stereo not drawn)	10.8	8.5	10.2	33.5*	0.2	-0.7	IMP-1 inh-2=-0.8;VIM-2 FRET inh=46.6*;TEM-1 counter=0.6*;VIM-2 inh conf=37.1*
O=[N+]([O-])c1ccc(N2CCCC2)cc1N/N=C1\CN2CCC1CC2	7.0	24.3	31.8	12.6*	-3.7	-4.2	IMP-1 inh-2=-3.2;VIM-2 FRET inh=31.9*;TEM-1 counter=-9.5;VIM-2 inh conf=25.5*
Clc1ccc2c(c1)C(c1ccccc1Cl)=NCc1nnc(N3CCN(CCOc4ccccc4)CC3)n1-2	-8.6	8.3	-1.4	-2.0	345.6*	-3.2
CC(C)(C)C(=O)OC[N+](C)(C)CCOC(=O)C(O)(c1ccccc1)C1CCCC1 (stereo not drawn)	7.7	11.1	-2.5	-4.3	-1.6	-0.3
Cn1cccc1CN1CCN(C(=O)COc2ccccc2)CC1	-5.2	-0.3	-8.1	0.6	136.9	-3.8
COc1ccc(C)cc1NC1=NCCCS1	6.4	2.5	-4.7	-1.4	-17.7	-1.5
CCOC(=O)c1c(N)n(CCN2CCCCC2)c2nc3ccccc3nc12	2.7	8.4	2.5	7.8*	-6.6	1.7
CCC(=NCc1ccco1)c1c(O)n(C)c(=O)n(C)c1=O	-1.1	3.4	/	-0.8	-2.8	-2.9
CCCC(CCC)C(=O)OC[N+](C)(C)CCOC(=O)C(O)(c1ccccc1)C1CCCC1 (stereo not drawn)	-0.5	6.9	27.5*	-1.8	-21.7	-4.2
Cc1c(Br)c(=O)oc2cc(OCC(=O)N3C[C@H]4C[C@@H](C3)c3cccc(=O)n3C4)ccc12	12.2	-1.2	-10.4	5.5	5.5	-1.6
COC(=O)C1=C(c2cc3ccccc3o2)C[C@@H]2CC[C@H]1N2C(=O)N1CCC(O)CC1	35.3	4.7	/	/	-27.0	/
c1ccc(CCN2CCC(N3CCN(c4ccccc4)CC3)CC2)cc1	-4.5	18.4	18.6	-3.9	23.2	-2.9
O=c1c(/C=N/N2CCOCC2)c(O)n(-c2ccccc2)c(=S)n1-c1ccccc1	21.5	11.9	5.7	-2.0	6.5	2.6
Cc1nc2ccccc2c(=O)n1/N=C/c1cc(Br)cc(Br)c1O	-42.0	12.5	/	/	62.5	/
O=C(c1ccc(Cl)cc1)C1CCCN(Cc2ccc3c(c2)OCCO3)C1 (stereo not drawn)	-35.8	28.8	-4.5	-2.8	210.7	-2.1
C/C(=N\N(C)c1ccccc1)c1c(O)[nH]c(=O)[nH]c1=O	3.9	15.2	6.3	-1.8	-9.7	-2.7
Cc1cc(OCC(=O)NCc2ccncc2)c2c3c(c(=O)oc2c1)CCC3	20.9	7.0	15.4	71.5*	-11.3	-2.5	IMP-1 inh-2=-3.2;VIM-2 FRET inh=1.7;TEM-1 counter=-11.1;VIM-2 inh conf=78.2*
C[C@@H]1CC[C@@]2(NC1)O[C@H]1C[C@H]3[C@@H]4CC=C5C[C@@H](O)CC[C@]5(C)[C@H]4CC[C@]3(C)[C@H]1[C@@H]2C	-22.1	-1.8	35.6*	-0.1	139.3	-4.0
O=c1c2ccccc2[nH]c(=S)n1-c1ccc(Br)cc1	-27.4	25.3	33.4*	-4.2	-4.8	-2.7
O=C(c1ccc(Cl)cc1)C1CCCN(Cc2ccc3ncccc3c2)C1 (stereo not drawn)	-60.7	34.7	15.7	-2.4	257.8*	-4.5
COc1ccc(C(=O)OC2C[C@H]3CC[C@H](C2)N3C)cc1OC (stereo partly drawn)	/	1.8	/	/	326.5*	/
C=CCn1c(O)c(C=NCCCn2ccnc2)c(=O)[nH]c1=O	-13.7	2.1	-42.5	23.4*	25.9	0.4	IMP-1 inh-2=-4.2;VIM-2 FRET inh=-0.3;TEM-1 counter=-4.9;VIM-2 inh conf=36.8*
Clc1ccc2c(c1)C(c1ccccc1Cl)=NCc1nnc(N3CCN(CCSc4ccccc4)CC3)n1-2	-5.1	17.5	8.2	-1.8	239.7	-2.2
SMILES	PolyA inhibitor	NALP3 yeast inh	NALP1 yeast inh	VIM-2 inh	Mot1-301 SUMO	IMP-1 inh-1	others
CC(=NCCCn1ccnc1)c1c(O)n(C)c(=O)n(C)c1=O	-7.9	11.2	22.7	66.5*	-9.2	-1.9
CS(=O)(=O)Nc1ccc(Cc2noc(-c3ccc4[nH]cc(CCN)c4c3)n2)cc1	2.2	28.3	-4.9	29.5*	3.8	-0.1
CN1CCN(c2ccc(N)cc2)CC1	14.8	7.1	30.5	37.1*	-12.4	-9.3	IMP-1 inh-2=-8.0;VIM-2 FRET inh=-0.7;TEM-1 counter=-6.4;VIM-2 inh conf=59.2*
COC(=O)C1=C(c2ccc(Cl)c(C(F)(F)F)c2)C[C@@H]2CC[C@H]1N2C(=O)NCc1cc(C)oc1C(F)(F)F	/	11.9	/	/	24.4	/
CCN1CCN(c2ccc(N)cc2)CC1	14.4	1.0	16.1	37.8*	112.3	-7.5	IMP-1 inh-2=-9.0;VIM-2 FRET inh=-3.3;TEM-1 counter=-6.4;VIM-2 inh conf=27.0*
C[C@]12CC[C@@H](O)CC1=CCC1C2CC[C@]2(C)C(=O)[C@H](F)CC12 (stereo partly drawn)	/	49.8	/	/	-7.9	/
C=CCn1c(O)c(C=Nc2ccc(N(CC)CC)cc2)c(=O)[nH]c1=O	9.7	17.2	12.2	-4.5	-27.8	5.3*
CN1CCc2cc3c(c4c2C1Cc1ccccc1-4)OCO3 (stereo not drawn)	-5.6	39.3	21.9	19.2*	101.9	3.2	IMP-1 inh-2=-2.5;VIM-2 FRET inh=-6.9;TEM-1 counter=-4.7;VIM-2 inh conf=11.5*
Cn1nc(-c2ccc(OCC(=O)N3CCN(Cc4ccccc4)CC3)cc2)c2ccccc2c1=O	-12.6	8.8	1.5	13.1*	-44.7	-1.3	IMP-1 inh-2=-2.5;VIM-2 FRET inh=4.9;TEM-1 counter=-4.5;VIM-2 inh conf=28.0*
CC(=O)O[C@H]1CCC2C3CCC4=CC(=O)CCC4=C3C=C[C@@]21C (stereo partly drawn)	-17.3	20.2	28.1	0.7	-11.7	0.4
COCCNC(=O)N1[C@H]2CC[C@@H]1C(C(=O)OC)=C(c1ccc(OC(F)(F)F)cc1)C2	/	4.4	/	/	32.3	/
Fc1ccc(C(OCCN2CCCC2)c2ccc(Br)cc2)cc1 (stereo not drawn)	-10.5	41.5	47.1*	-0.6	-18.2	-1.1
